This is a sample that favours compounds with a hit; in the whole collection about 2.6% have one here.
T cruzi repl: inhibitors of intracellular T. cruzi growth, primary screen, luminescence, NIH3T3 host cells; T. cruzi beta-gal in NIH3T3, 90 h; actives 1.4% (n = 300,000); AID 1885, 2009; inhibition, % (test concentration not listed);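 active = mean inhibition across valid replicates above about 55%, limit read from the data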;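 also: signal also drops with host cell toxicity which is not excluded here; 0% = plate median of DMSO wells and 100% = zero luminescence signal; higher percent means less beta-gal luminescence so fewer parasites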
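System – NIH/3T3 host cells with β-galactosidase reporter T. cruzi · Doses – single 50 nL compound addition per well in DMSO · Reagent – 5000 T. cruzi trypomastigotes/well · Medium – Low-serum DMEM with 2% FBS · Timing – ≥90 h infection period, 3 h prior cell attachment · Evaluation – parasite load inhibition, % · Technique – GalScreen luminescence, 60 min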
PolyA inh: polyadenylation inhibitors in yeast reporter cells, primary screen, luminescence, S. cerevisiae; S. cerevisiae SKY197-pL101 polyadenylation reporter, beta-gal luminescence; efflux-impaired pdr1/pdr3 knockout yeast; score 100 = 6 SD above DMSO; activity score, % at 12 µM; actives 0.02% (n = 300,000); AID 1875, 2009;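 active = lowest replicate activity score at least 50, where 100 means six control SD above control mean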;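 also: yeast exposed to compound for 9 h at 30 °C; higher score means more reporter readthrough which indicates perturbed polyadenylation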
CHT block: inhibitors of human choline transporter CHT. AID 488975, 2010. actives 0.86% (n = 310,000). CHT-expressing cells, membrane potential dye, choline response; hits give low values. High affinity choline transporter 1 (Homo sapiens), Q9GZV3. B-score at 10 µM;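 active = B-score over 3 SD under the library average, and starting fluorescence ratio not unusually high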;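 also: choline stimulus applied at its EC90 after an EC20 pre-addition; B-score computed on integrated fluorescence ratio after choline addition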
Target sequence (Q9GZV3 whole entry, looked up): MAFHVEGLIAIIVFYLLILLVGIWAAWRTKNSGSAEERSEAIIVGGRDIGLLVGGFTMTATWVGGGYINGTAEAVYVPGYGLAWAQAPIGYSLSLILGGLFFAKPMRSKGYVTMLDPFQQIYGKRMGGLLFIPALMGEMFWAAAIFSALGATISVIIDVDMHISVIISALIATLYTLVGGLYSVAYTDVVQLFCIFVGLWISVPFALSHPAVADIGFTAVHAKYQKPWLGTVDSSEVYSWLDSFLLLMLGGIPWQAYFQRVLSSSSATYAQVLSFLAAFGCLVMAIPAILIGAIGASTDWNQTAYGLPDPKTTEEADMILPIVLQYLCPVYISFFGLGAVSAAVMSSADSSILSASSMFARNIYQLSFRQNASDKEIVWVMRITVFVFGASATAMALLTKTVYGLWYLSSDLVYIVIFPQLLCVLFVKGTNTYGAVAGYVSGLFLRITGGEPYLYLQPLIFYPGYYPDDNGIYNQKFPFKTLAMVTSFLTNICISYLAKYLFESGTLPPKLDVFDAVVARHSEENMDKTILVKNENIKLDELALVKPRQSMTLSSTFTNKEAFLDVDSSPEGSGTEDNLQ
CHT PAM: CHT positive allosteric modulators, primary screen, cell-based, membrane potential dye, choline EC20. actives 0.49% (n = 310,000). High affinity choline transporter 1 (Homo sapiens), Q9GZV3. B-score at 10 µM. CHT-expressing cells; hits give high values; LV-AA mutant CHT in HEK293 cells;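 active = initial fluorescence not abnormally high and integrated response B-score, plate-corrected, over 3 SD above library mean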
CHT block conf: CHT inhibitors, confirmation, cell-based, membrane potential dye, duplicate. shares compounds with CHT block. CHT-expressing cells, choline membrane potential dye; LV-to-AA substituted CHT, HEK293 cells. CHT activity remaining % of control (hits give low values), % at 10 µM. actives 70% (n = 2,400);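 active = choline transporter activity left, mean of duplicates at 10 µM, below buffer-only control mean minus 3 SD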;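 also: depolarization triggered by choline at its EC90 following an EC20 pre-addition; 0% = hemicholinium-3 full block and 100% = buffer-only control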
HEK293 CHT ctr: membrane potential effects in parental HEK293, counter-screen for CHT inhibitor project, cell-based, membrane potential dye. membrane potential ratio readout (active if shifted either direction beyond buffer ±3SD; no single direction) at 10 µM. shares compounds with CHT block. AID 493222, 2011. actives 4% (n = 2,400). choline response; active = decrease or increase beyond buffer ±3SD;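 also: parental cells lack the transporter so any hit is non-specific; ratio is peak minus trough fluorescence over baseline after EC90 choline challenge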
Active calls of the source: *; i = inactive; nt = not tested or not shown.

SMILES	T cruzi repl	PolyA inh	CHT block	CHT PAM	CHT block conf	HEK293 CHT ctr
CCN(CC(=O)Nc1c(F)cccc1F)C(=O)CN1C(=O)NC2(CCCC2)C1=O	3.7	38.9	i	i	nt	nt
CCc1ccc(NC(=O)CCCN2C(=O)C3CC=CCC3C2=O)cc1 (stereo not given)	2.5	-4.8	i	i	nt	nt
N#Cc1ccccc1COC(=O)c1cccnc1N	-3.2	-10.0	-5.67*	i	64.9%*	i
C[n+]1ccccc1COc1ccc(C(C)(C)C)cc1	15.3	-0.4	-7.3*	i	33.7%*	i
O=C(NC1CCCC1)C(c1cccnc1)N(CCc1ccccc1)C(=O)c1ccco1 (stereo not given)	5.4	4.0	-5.98*	i	54.9%*	i
CCCc1cc(=O)oc2cc(OC(C)C(=O)NCCCn3ccnc3)ccc12 (stereo not given)	-13.5	-6.9	i	i	nt	nt
Cc1cccc(N2CCN(C(=O)Cc3c(C(=O)O)[nH]c4ccc(Cl)cc34)CC2)c1C	-17.1	-19.5	-11.1*	i	56.2%*	i
COc1ccccc1/C=C1\SC(=S)N(CC(=O)NC2CCS(=O)(=O)C2)C1=O (stereo not given)	-10.3	-2.1	i	i	nt	nt
CCCCn1c(=O)n(Cc2cccc(F)c2)c(=O)c2c1ncn2Cc1ccco1	36.9	-11.8	-12.1*	i	52.6%*	i
Nc1ccccc1C(=O)NC1CCCNC1=O (stereo not given)	-7.9	-1.0	-15.8*	i	i	i
NC(=O)c1ccc(C2SCC(=O)N2Cc2ccccc2)cc1 (stereo not given)	-11.0	1.6	-6.34*	i	i	i
COc1ccc2c(c1)cc1c(=O)n(CC(=O)NCCCN3CCOCC3)nc(C)n12	-14.1	-0.3	i	i	nt	nt
CCn1cc(C(=O)NCCCN2CC(C)CC(C)C2)c(=O)c2cc(S(=O)(=O)N(C)C)ccc21 (stereo not given)	-3.9	-11.2	i	i	nt	nt
O=C(Cc1ccc(S(=O)(=O)N2CCOCC2)s1)Nc1ccc(N2CCOCC2)cc1	15.8	22.2	-5.12*	i	i	i
CC(CNC(=O)c1ccc(-c2ccccc2)cc1)CN(C)C (stereo not given)	3.6	9.9	i	i	nt	nt
C#CCNc1c2c(nc3ncnn13)CC(C)CC2 (stereo not given)	25.4	-6.8	-5.24*	i	63.5%*	i
Cc1ccc(NC(=O)C2C3C=CC4(O3)C2C(=O)N(CCCN2CCCCC2)C4C(=O)NC2CCCCC2)cc1C (stereo not given)	0.6	-6.1	i	i	nt	nt
CSC1=C(C#N)C(c2ccccc2)C(C(C)=O)=C(C)N1 (stereo not given)	10.7	-1.5	i	i	nt	nt
Cn1c(Cc2ccc(Cl)cc2)nnc1SCC(=O)NC1CC1	-5.8	-3.1	i	i	nt	nt
CC(C)(C)OC(=O)NCCc1nnc(SCc2ccccc2)o1	1.0	2.5	i	i	nt	nt
CN1CCN(S(=O)(=O)c2ccc(NC(=O)c3ccc(Br)s3)cc2)CC1	5.4	8.5	-7.72*	i	24.5%*	i
O=C1C[C@H]2[C@H](CO)[C@@H](OC(=O)c3ccc(-c4ccccc4)cc3)C[C@H]2O1	-3.1	0.6	-5.75*	i	63.8%*	i
Cc1ccccc1Nc1c(-c2cccnc2)nc2ccc(Br)cn12	33.3	0.0	i	i	nt	nt
CCOc1ccc(Nc2cc(C)nc(-n3nc(C)cc3C)n2)cc1	51.2	-26.0	-6.12*	i	i	i
COc1ccc(C=O)cc1Cn1cnc2c(cnn2C)c1=O	5.2	29.8	-5.71*	i	i	i
SMILES	T cruzi repl	PolyA inh	CHT block	CHT PAM	CHT block conf	HEK293 CHT ctr
Cc1ccc[n+](CC(=O)c2ccc(Cl)cc2)c1	4.8	-9.7	-11.2*	i	5.6%*	i
Cc1ccc(SCC(=O)OC(C)C(=O)NCc2ccccc2)cc1 (stereo not given)	-8.7	-10.3	i	i	nt	nt
CCC(C)(C)NC(=O)C(c1ccccn1)N(C(=O)c1csnn1)c1ccc(C)cc1 (stereo not given)	-6.0	9.4	-5.16*	i	i	i
O=C(C1CCN(S(=O)(=O)c2ccc3ccccc3c2)CC1)N1CCN(c2ncccn2)CC1	2.0	-6.4	-6.01*	i	38.6%*	i
Cc1ccc2ncc(S(=O)(=O)c3ccccc3)c(N3CCCCC3C)c2c1 (stereo not given)	30.3	5.3	-6.22*	i	i	i
O=C(OCc1nc2ccsc2c(=O)[nH]1)c1cc(Br)c(Br)s1	4.1	37.2	-7.66*	i	63.8%*	i
O=C(NC1CCCCC1)N(Cc1ccccc1)Cc1ccco1	-1.8	-1.0	-5.6*	i	70.3%*	i
CC(C)Oc1ccc(OCCn2c(S(=O)(=O)O)nc3c(N)ncnc32)cc1	-6.4	-1.7	i	i	nt	nt
COc1ccc(C(=O)NCCCn2cccn2)cc1OC1CCN(C(C)=O)CC1	2.7	-3.2	nt	nt	nt	nt
Cc1ccc(OCCOC(=O)c2c(-c3ccccc3)noc2C)cc1	7.0	-38.1	-4.96*	i	i	i
CCOc1c(Cl)cc(/C=C/C(=O)N(CC)CC(=O)NCc2cccs2)cc1OC	4.5	-1.1	-7.56*	i	i	i
COc1cc(NC(=O)[C@@H]2CCCN2S(=O)(=O)c2cccc3cccnc23)cc(OC)c1OC	nt	nt	i	i	nt	nt
CN1CCN(S(=O)(=O)c2ccc(NC(=O)Nc3cccc(Cl)c3)cc2)CC1	-10.5	-10.0	-8.11*	i	28.6%*	i
c1ccc(CCc2nn3c(Cc4ccccc4)nnc3s2)cc1	-10.8	-8.3	-5.37*	i	56.2%*	i
COc1ccc(CN(C)c2ncnc3sccc23)c(OC)c1OC	20.8	11.3	i	i	65.1%*	i
Cc1ccc(CNC(=O)CN(c2ccc(C)cc2)S(=O)(=O)c2c(C)n[nH]c2C)cc1	2.1	-5.2	i	i	nt	nt
Cc1cccc(C)c1NC(=O)CNC(=O)c1ccncc1	-9.0	13.2	i	i	nt	nt
COCC1CCN(C(=O)c2ccc(OC)c(OC3CCN(C(C)C)CC3)c2)CC1	5.5	3.0	i	i	nt	nt
O=C(Nc1nc(-c2ccccn2)cs1)c1ncc(Cl)c(Cl)c1Cl	35.2	-13.3	i	i	nt	nt

From PubChem
